Data as given in ChEMBL document CHEMBL1134972, “Discovery of a potent and selective COX-2 inhibitor in the alkoxy lactone series with optimized metabolic profile” (Bioorg Med Chem Lett, 2002).

Assays:
Rattus norvegicus [1] = experiment: Antiinflammatory activity by using Rat paw edema assay; type: functional
Summary of the method: (§1)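 Rat in vivo models (paw edema, pyresis, hyperalgesia, adjuvant arthritis), with activity expressed as ED50 in mg/kg.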

Rattus norvegicus [2] = species on record: Rattus norvegicus; experiment: Antiinflammatory activity by using Rat adjuvant arthritis assay; type: functional; summary of the method: as §1
Rattus norvegicus [3] = species on record: Rattus norvegicus; experiment: Antiinflammatory activity by using Rat pyresis assay; type: functional; summary of the method: as §1
Rattus norvegicus [4] = species on record: Rattus norvegicus; experiment: Antiinflammatory activity by using Rat hyperalgesia assay; type: functional; summary of the method: as §1
[5] = Half-life in rat; type: ADME, organism-based; details: in vivo
Summary of the method: (§2)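 Rat pharmacokinetics at a 10 mg/kg dose, reporting half-life, Cmax (μM) and bioavailability (%).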

[6] = molecular target: T1, Prostaglandin G/H synthase 2 (Homo sapiens, UniProt P35354); experiment: In vitro inhibitory potency against Prostaglandin G/H synthase 2 in human whole blood assay; type: tissue-based
T1 sequence (P35354 whole entry): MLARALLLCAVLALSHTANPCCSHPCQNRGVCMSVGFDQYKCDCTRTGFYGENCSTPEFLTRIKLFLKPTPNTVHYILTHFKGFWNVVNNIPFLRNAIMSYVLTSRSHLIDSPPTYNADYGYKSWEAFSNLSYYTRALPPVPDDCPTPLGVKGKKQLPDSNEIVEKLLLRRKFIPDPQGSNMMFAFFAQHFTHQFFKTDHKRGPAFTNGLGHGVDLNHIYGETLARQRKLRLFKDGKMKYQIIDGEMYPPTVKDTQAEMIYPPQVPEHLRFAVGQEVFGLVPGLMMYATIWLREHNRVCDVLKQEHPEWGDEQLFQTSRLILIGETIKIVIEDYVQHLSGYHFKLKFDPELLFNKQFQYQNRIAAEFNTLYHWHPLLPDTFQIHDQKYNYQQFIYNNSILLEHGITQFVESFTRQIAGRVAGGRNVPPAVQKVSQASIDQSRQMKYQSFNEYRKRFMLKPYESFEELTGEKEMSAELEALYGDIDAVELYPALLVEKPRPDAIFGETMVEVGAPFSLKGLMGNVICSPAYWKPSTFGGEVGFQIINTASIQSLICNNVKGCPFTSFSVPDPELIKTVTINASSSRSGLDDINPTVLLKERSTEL

[7] = molecular target: Prostaglandin G/H synthase 1 (Homo sapiens, UniProt P23219); experiment: In vitro inhibitory potency against Prostaglandin G/H synthase 1 in human whole blood assay; type: tissue-based
[8] = Cmax in rat; type: ADME, organism-based; details: in vivo; summary of the method: as §2
[9] = Bioavailability in rat; type: ADME, organism-based; details: in vivo; summary of the method: as §2

Chain of Prostaglandin G/H synthase 1 (P23219 whole entry): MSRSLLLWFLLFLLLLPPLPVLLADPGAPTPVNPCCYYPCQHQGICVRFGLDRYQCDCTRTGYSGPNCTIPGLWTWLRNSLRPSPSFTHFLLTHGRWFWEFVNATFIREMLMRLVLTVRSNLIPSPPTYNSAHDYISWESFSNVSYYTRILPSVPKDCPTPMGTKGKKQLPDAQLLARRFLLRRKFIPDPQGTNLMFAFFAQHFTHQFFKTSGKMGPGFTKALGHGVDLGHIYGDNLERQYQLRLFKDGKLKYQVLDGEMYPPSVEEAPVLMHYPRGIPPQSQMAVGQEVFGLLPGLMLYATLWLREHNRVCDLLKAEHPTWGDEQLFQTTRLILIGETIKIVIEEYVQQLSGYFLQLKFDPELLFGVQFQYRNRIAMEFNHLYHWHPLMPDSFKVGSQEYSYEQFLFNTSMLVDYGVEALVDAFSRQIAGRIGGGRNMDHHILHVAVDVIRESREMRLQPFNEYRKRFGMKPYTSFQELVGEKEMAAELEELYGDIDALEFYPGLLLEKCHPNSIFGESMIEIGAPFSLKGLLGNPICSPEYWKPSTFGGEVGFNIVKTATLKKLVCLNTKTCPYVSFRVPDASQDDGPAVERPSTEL

Row | Structure (SMILES) | ED50 (Rattus norvegicus [1]) [mg/kg] | ED50 (Rattus norvegicus [2]) [mg/kg] | ED50 (Rattus norvegicus [3]) [mg/kg] | ED50 (Rattus norvegicus [4]) [mg/kg] | half-life [5] [h] | IC50 [6] [nM] | IC50 ([7]; read-out: IC50) [nM] | Cmax [8] [µM] | bioavailability [9] [%] | IC50 [7]
1 | COc1ccc2c(c1)c(CC(=O)O)c(C)n2C(=O)c1ccc(Cl)cc1 [INDOMETHACIN] | 2 | 0.2 | 1 | 1.4 | – | – | – | – | – | –
2 | CS(=O)(=O)c1ccc(C2=C(c3ccccc3)C(=O)OC2)cc1 [ROFECOXIB] | 1.5 | 0.8 | 0.2 | 1 | – | – | – | – | – | –
3 | CC[C@@]1(C)OC(=O)C(OC(C)C)=C1c1ccc(S(C)(=O)=O)cc1 (single isomer, unassigned) | 4.5 | – | 4.9 | – | < 2 | 500 | > 100000 | – | – | –
4 | CC(C)OC1=C(c2ccc(S(C)(=O)=O)cc2)C(C)(C)OC1=O | 0.8 | 0.3 | 0.3 | 0.8 | 7.1 | – | > 100000 | 15 | – | –
5 | CC[C@]1(C)OC(=O)C(OC(C)C)=C1c1ccc(S(C)(=O)=O)cc1 | 1.2 | 3.3 | 0.7 | 0.7 | 2 | 400 | > 86000 | 1.7 | 100 | –
6 | CC(C)OC1=C(c2ccc(S(C)(=O)=O)cc2)C(C)(CC(F)(F)F)OC1=O (stereo not given) | – | – | – | – | – | – | – | – | – | Not Active
